This is an account of results in paper PMC6408981 (Neuropharmacology, 2018).

In general, IC50 refers to the concentration needed to halve the response being measured. A word on the Ki: it is a measure of affinity in units of concentration, obtained from inhibition or displacement. One may read the inhibition as the drop in the measured response relative to a control, in per cent.

Data set [1] relates to ICR mice. Briefly: Nicotine conditioned place preference. It counts as in vivo, mouse. Put shortly:
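Male ICR mice underwent unbiased three-chamber CPP. Day 1: 5-min middle-chamber habituation, then 15 min free access as baseline. Days 2–4: two 20-min conditioning sessions daily, 4 h apart. Controls got saline in both large chambers, with i.p. pretreatment 15 min before. Day 5: 15-min drug-free test. Score = test minus baseline time on the paired side.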

For the next data set, the target named is T1, PPAR-α (Mus musculus, UniProt P23204).
T1 sequence (P23204 1-468): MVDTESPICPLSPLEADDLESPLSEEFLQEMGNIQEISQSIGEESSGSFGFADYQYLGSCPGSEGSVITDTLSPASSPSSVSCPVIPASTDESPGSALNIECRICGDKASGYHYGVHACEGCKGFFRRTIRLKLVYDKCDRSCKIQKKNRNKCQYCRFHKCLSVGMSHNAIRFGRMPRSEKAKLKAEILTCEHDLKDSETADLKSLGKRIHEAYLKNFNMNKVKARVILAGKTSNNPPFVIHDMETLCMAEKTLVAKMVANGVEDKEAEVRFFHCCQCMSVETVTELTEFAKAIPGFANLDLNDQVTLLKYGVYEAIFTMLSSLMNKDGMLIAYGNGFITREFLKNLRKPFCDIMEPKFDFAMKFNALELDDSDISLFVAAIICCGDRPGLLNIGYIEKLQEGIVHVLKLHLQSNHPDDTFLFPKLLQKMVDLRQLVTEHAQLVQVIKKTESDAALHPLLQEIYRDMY
Briefly: PPAR-α luciferase assay in COS-7 cells. The settings on record: 18 h. It counts as cell-based. The essentials:
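COS-7 cells in DMEM with 10% FBS were transfected by lipofection with mouse PPAR-α (25 ng), PPRE×3-TK-luciferase (300 ng), β-galactosidase control (100 ng) and empty pcDNA3 (75 ng) per well. Next day the medium was replaced with compound-containing medium for 18 h. Firefly luciferase chemiluminescence was normalised to β-galactosidase activity and compared by Welch-corrected t-test.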

In data set [2] the target is human recombinant CB1 receptor (Homo sapiens, UniProt P21554). The data set is described as follows: Cannabinoid receptor binding, [3H]-CP-55,940 displacement, CB1. Put shortly:
(§1)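 Membranes from HEK-293 cells stably expressing the human receptor (CB1 Bmax 2.5, CB2 Bmax 4.7 pmol/mg protein) were incubated with test compound and [3H]-CP-55,940 for 90 min at 30 °C. […] Nonspecific binding was defined with 10 μM WIN 55212-2. Ki came from IC50 via Cheng-Prusoff; at least 3 experiments, mean ± SEM.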

In data set [3] the target is human recombinant CB2 receptor (Homo sapiens, UniProt P34972). The data set is described as follows: Cannabinoid receptor binding, [3H]-CP-55,940 displacement, CB2. Put shortly:
as §1

The target in data set [4] is T2, fatty acid amide hydrolase (Rattus norvegicus, UniProt P97612).
T2 sequence (P97612 1-579): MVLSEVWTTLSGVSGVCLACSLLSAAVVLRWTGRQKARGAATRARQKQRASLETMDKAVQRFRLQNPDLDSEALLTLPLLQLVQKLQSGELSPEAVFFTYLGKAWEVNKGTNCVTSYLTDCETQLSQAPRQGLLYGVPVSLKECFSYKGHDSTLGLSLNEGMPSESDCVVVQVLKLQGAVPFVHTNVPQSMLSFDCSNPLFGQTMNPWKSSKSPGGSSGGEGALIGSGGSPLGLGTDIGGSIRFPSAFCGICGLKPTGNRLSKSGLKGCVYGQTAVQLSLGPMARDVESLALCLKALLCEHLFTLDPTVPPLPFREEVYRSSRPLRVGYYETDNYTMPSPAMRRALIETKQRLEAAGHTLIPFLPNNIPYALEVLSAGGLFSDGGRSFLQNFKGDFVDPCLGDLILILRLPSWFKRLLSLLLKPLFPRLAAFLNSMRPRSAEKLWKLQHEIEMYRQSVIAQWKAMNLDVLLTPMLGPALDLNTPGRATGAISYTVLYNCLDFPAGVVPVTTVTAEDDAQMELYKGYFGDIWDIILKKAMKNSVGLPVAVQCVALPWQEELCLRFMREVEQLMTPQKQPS
Briefly: AEA hydrolysis by rat brain membranes. It counts as biochemical.

Data set [5] relates to ICR mice. The data set is described as follows: Tetrad behavioral assessment. It counts as in vivo, mouse. Conditions: for Distance traveled / Speed / Time immobile: 10 min recording starting 5 min after injection; for Δ rectal temperature / Catalepsy / Antinociception: 30 min after injection; for Catalepsy: bar test; for Antinociception: tail withdrawal. The essentials: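 Mice were acclimated at least 1 h, then baseline tail-withdrawal latency and body temperature were taken. Test compound or vehicle was given i.p.; 30 min later came bar-test catalepsy (immobility over 60 s), tail withdrawal (%MPE with 10 cutoff) and Δ temperature. Locomotor: 5 min post-dose, distance (cm) and immobile time (s) were video-tracked for 10 min. Analysis: one-way ANOVA, Dunnett.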

Data set [6] can be described thus: OlGly levels in plasma and brain regions after i.p. injection. The class given is in vivo, mouse. Put shortly:
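ICR mice received test compound (60 mg/kg i.p.) or vehicle. After 15 min, plasma, insular cortex, hippocampus and hypothalamus were collected. Samples were extracted with chloroform/methanol/50 mM Tris-HCl pH 7.5 (2:1:1) containing deuterated internal standards. Quantification was by isotope-dilution LC-MS (C18 column, isocratic methanol/water/acetic acid, positive ESI).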

The next data set deals with nicotine-dependent mice. The data set is described as follows: Mecamylamine-precipitated nicotine withdrawal. The class given is in vivo, mouse. The essentials:
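Male ICR mice (6–8 weeks, 27–32 g) had s.c. minipumps implanted under isoflurane, delivering nicotine 24 mg/kg/day or saline for 14 days. On day 15 they got the test compound i.p. (10, 30 or 60 mg/kg) or vehicle, then mecamylamine 2 mg/kg s.c. at 15 min. From 25 min, blinded scoring: 5 min elevated plus maze (open/closed-arm time, arm crosses), then 20 min somatic signs; n = 7–8/group.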

The subject of data set [7] is ICR mice. Briefly: Morphine conditioned place preference. The class given is in vivo, mouse. Conditions: OlGly i.p. pretreatment, morphine 10 mg/kg s.c. (methods). The essentials: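 Unbiased three-chamber CPP in male ICR mice. Day 1 baseline: 15 min free access after 5-min habituation. Days 2–4: twice-daily conditioning, 4 h apart and counterbalanced. Test compound or vehicle was given i.p. 15 min before morphine (10 mg/kg s.c.); 30-min sessions began 15 min after morphine. Day 5: 15-min drug-free test. Score = test minus baseline time in the morphine-paired side.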

Data set [8] has as its system ICR mice. Briefly: Cumulative CP55,940 dose-response study. The class given is in vivo, mouse. Put shortly:
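Male ICR mice (6–8 weeks, 27–32 g) received test compound (60 mg/kg i.p.) or vehicle 10 min before the first CP55,940 dose. Further doses followed every 40 min. Bar-test catalepsy, tail-flick and rectal temperature were measured at baseline and 30 min after each dose. Analysis was two-way ANOVA with Sidak post-hoc.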

Another data set deals with rats. Conditions: ref Chaturvedi et al., 2006; cited from earlier work.
The test system of data set [9] is ICR mice. Conditions: ref Ignatowska-Jankowska et al., 2015; cited from earlier work.
The test system of the next data set is dependent smokers. Conditions: ref Perkins et al., 2016; cited from earlier work.
Another data set concerns mice. The settings on record: ref Jackson et al., 2017; cited from earlier work.
The test system of another data set is smokers. Conditions: clinical trials; ref Robinson et al., 2017; cited from earlier work.
The mark [10] stands for this setting: 60 mg/kg i.p., 15 min after injection, ICR mice.

Chain of human recombinant CB1 receptor (P21554 whole entry): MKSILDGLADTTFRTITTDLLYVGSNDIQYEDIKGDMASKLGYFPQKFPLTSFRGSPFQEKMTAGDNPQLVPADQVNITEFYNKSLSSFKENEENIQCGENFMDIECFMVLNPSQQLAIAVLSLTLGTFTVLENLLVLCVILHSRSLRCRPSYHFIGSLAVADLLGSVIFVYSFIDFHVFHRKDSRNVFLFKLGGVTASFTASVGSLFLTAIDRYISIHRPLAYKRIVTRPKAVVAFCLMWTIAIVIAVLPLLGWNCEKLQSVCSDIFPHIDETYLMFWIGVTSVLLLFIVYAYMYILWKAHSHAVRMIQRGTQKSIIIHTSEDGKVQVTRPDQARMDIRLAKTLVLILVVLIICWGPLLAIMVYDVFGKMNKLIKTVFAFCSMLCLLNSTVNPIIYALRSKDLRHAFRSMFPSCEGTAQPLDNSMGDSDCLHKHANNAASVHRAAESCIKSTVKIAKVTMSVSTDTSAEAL
Chain of human recombinant CB2 receptor (P34972 whole entry): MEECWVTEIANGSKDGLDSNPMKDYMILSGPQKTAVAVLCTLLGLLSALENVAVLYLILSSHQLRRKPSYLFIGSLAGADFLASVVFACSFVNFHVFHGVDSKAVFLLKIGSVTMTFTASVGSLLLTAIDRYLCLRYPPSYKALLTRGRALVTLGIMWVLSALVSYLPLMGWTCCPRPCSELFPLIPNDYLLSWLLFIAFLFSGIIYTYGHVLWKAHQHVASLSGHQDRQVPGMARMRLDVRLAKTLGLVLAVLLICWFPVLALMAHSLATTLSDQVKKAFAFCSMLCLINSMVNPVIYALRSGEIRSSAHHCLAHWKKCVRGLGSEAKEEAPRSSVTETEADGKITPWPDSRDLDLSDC

For the compound `CCC(=O)NC[C@H](Cc1ccc(OCCc2nc(-c3ccccc3)oc2C)cc1)N/C(C)=C\C(=O)c1ccc(C(F)(F)F)cc1` [GW6471, N-((2S)-2-(((1Z)-1-methyl-3-oxo-3-(4-(trifluoromethyl)phenyl)prop-1-enyl)amino)-3-(4-(2-(5-methyl2phenyl-1,3-oxazol-4-yl)ethoxy)phenyl)propyl)propanamide, reference compound], in the data set on ICR mice [1] (GW6471 2 mg/kg i.p. 30 min before OlGly, mice), the “Effect on OlGly blockade of nicotine CPP” value is recorded as “fully prevented OlGly blockade of nicotine CPP”.

In the case of `CC(C)(Sc1ccc(CCN(CCCCC2CCCCC2)C(=O)NC2CCCCC2)cc1)C(=O)O` [GW7647, reference compound], on PPAR-α (GW7647 10 mM as printed in Fig. 6), the “Luciferase activity compared to DMSO” value is given as “significantly increased luciferase activity”.

With `CCCCCCCC/C=C\CCCCCCCC(=O)NCC(=O)O` [OlGly, N-oleoyl-glycine], in data set [2], the IC50 is 45.5 ± 5.1 µM and the Ki turned out to be 27.8 ± 3.1 µM. Moreover, the “CB1 displacement produced by maximum dose tested (50 μM)” value in data set [2] (50 μM) is reported as 55.9 ± 7.3%. For the same compound, in data set [3], the IC50 is above 50 µM and the Ki is above 50 µM. Besides, the “CB2 displacement produced by maximum dose tested (50 μM)” value in data set [3] (50 μM) stood at 15.5 ± 6.40%. Moreover, the IC50 in [4] worked out at 8.65 µM. Moreover, the inhibition at 50 µM in data set [4] (read-out: FAAH inhibition produced by maximum dose tested (50 μM)) was 89.4%. For the same compound, in the data set with ICR mice [5] (10 mg/kg i.p.), the Distance traveled is reported as 24.3 ±1.2 cm, the Speed worked out at 8.1 ± 0.4 cm/s, the Time immobile was found to be 8.6 ± 1.6 s and the Δ rectal temperature was −0.90 ± 0.19 °C. Besides, in the data set with ICR mice [5] (10 mg/kg i.p.), the Catalepsy is given as 0.0 s and the Antinociception is given as 12.0± 6.6 %MPE. In the data set with ICR mice [5] (30 mg/kg i.p.), the Distance traveled turned out to be 21.5±1.7 cm, the Speed worked out at 7.2 ± 0.6 cm/s, the Time immobile was 11.8 ± 6.2 s and the Δ rectal temperature was −1.13 ± 0.26 °C. In the data set with ICR mice [5] (30 mg/kg i.p.), the Catalepsy is on record as 0.0 s and the Antinociception stood at 6.0 ± 4.5 %MPE. In the data set with ICR mice [5] (100 mg/kg i.p.), this compound had a Distance traveled of 18.6±1.5 cm, a Speed of 6.21 ± 0.5 cm/s, a Time immobile of 17.4 ± 7.3 s and a Δ rectal temperature of −0.22 ± 0.5431 °C. In the data set with ICR mice [5] (100 mg/kg i.p.), the Catalepsy is 0.0 s and the Antinociception worked out at 25.9±11.0 %MPE. In [6] (setting [10]), the “OlGly levels in hippocampus” value stood at 186.0 ± 60.05 pmol/g, the “OlGly levels in hypothalamus” value turned out to be 245.6 ± 108.1 pmol/g and the “OlGly levels in insula” value worked out at 168.0 ± 60.28 pmol/g. This compound showed a concentration at 15 min in data set [6] (ICR, mouse, plasma, intraperitoneal, 60 mg/kg) of 2000 ± 627 nM. For the same compound, the “Number of mecamylamine-precipitated somatic withdrawal signs” value with nicotine-dependent mice (60 mg/kg i.p., nicotine-dependent mice) is “attenuated the number of mecamylamine-precipitated somatic withdrawal signs”. Further, the “Overt behavioral alterations in control mice” value with nicotine-dependent mice (control mice continuously infused with saline) is reported as “did not elicit overt behavioral alterations”. For the same compound, the “Development of nicotine-induced CPP” value with ICR mice [1] (i.p. 15 min before nicotine 0.5 mg/kg s.c. on conditioning days, mice) is listed as “dose-dependently prevented the development of nicotine-induced CPP”. The “Place preference in saline-treated mice” value in the data set with ICR mice [1] (saline-treated mice) is recorded as “did not affect place preference”. Also, in the data set on ICR mice [7], the “Morphine CPP” value is recorded as “did not carry over to morphine CPP”. Moreover, the “Shift of the CP55,940 dose-response relationship in the tetrad assay” value in the data set on ICR mice [8] (OlGly 60 mg/kg i.p. 10 min before first CP55,940 dose, mice) was “did not alter the dose-response relationship”. Also, the “Luciferase activity compared to DMSO” value on PPAR-α (OlGly 10 mM, 50 μM and 100 mM as printed in Fig. 6) is “significantly increased luciferase activity”. For the same compound, in the data set on rats, the Locomotor activity entry is “decreases locomotor activity” and the “Reduction of body temperature” value was 1.5–2.0 °C.

Take `Cc1ccc2c(C(C[N+](=O)[O-])c3cccs3)c(-c3ccccc3)[nH]c2c1` (stereo not shown) [ZCZ011]: the “Shift of the CP55,940 dose-response curve (antinociceptive, cataleptic, hypothermic effects)” value in the data set on ICR mice [9] is “elicited a leftward shift”.

In the case of `CC(C)OC(=O)C(C)(C)Oc1ccc(C(=O)c2ccc(Cl)cc2)cc1` [fenofibrate], the “Ability to stop smoking during a brief practice quit period” value with dependent smokers is recorded as “did not facilitate the ability to stop smoking”. Further, in the data set on mice, the “Reversal of nicotine withdrawal” value is on record as “failed to reverse nicotine withdrawal”.

Turning to `Cc1c(C(=O)NN2CCCCC2)nn(-c2ccc(Cl)cc2Cl)c1-c1ccc(Cl)cc1` [rimonabant], in the data set with smokers, the “Smoking abstinence compared with placebo” value is recorded as “effectively improved smoking abstinence”.

“(−)-cis-3-[2-hydroxy-4-(1,1-dimethylheptyl)phenyl]-trans-4-(3-hydroxypropyl)-cyclohexanol [CP55,940, reference compound]”: in the data set on ICR mice [8] (cumulative 0, 0.3, 1 and 3 mg/kg i.p., vehicle-pretreated mice), the “Catalepsy, antinociception and hypothermia” value is recorded as “dose-dependently induced”.
